Screening results from PubChem.
An excerpt weighted towards active compounds, which were near 3.8% of everything screened.
MrgX1 PAM: allosterically activates human MrgX1 receptor signaling; Q96LB2; MrgX1-HEK293, Fluo-4 calcium flux, FDSS; active compounds read high; B-score at 10 µM; actives 0.63% (n = 310,000);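 active means plate-corrected calcium response at least 3 library SD above typical, normal starting fluorescence, not activating the receptor alone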;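 further: compound read alongside a low EC10 to EC30 dose of BAM8-22 agonist; peak minus trough fluorescence over baseline measured at the second addition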
Target sequence (Q96LB2 whole entry, looked up): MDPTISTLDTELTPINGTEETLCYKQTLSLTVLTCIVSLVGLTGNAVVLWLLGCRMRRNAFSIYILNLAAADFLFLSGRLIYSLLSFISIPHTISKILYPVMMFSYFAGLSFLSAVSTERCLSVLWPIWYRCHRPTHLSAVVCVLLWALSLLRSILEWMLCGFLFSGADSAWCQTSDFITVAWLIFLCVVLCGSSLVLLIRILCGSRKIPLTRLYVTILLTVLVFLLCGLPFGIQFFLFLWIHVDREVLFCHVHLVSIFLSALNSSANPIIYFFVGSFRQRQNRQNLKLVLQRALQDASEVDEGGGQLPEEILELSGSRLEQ
Hep lipid drop: modulators of hepatic lipid droplet formation; actives 0.4% (n = 240,000); AML12 mouse hepatocytes, oleate lipid droplets, BODIPY imaging; inhibition, % at 6.5 µM;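 active means lipid droplet intensity inhibited by at least 50%, with more than 500 cells counted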
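material = mouse AML12 hepatocyte cell line, fixed after treatment | also added = 100 µM oleic acid challenge | doses = compound at 6.5 µM only | schedule = overnight exposure | technique = Image-based BODIPY and DAPI two-channel analysis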
RGS4 act: RGS4 potentiation or activation. HEK293 M3R/inducible RGS4, carbachol calcium flux Fluo4; active compounds read low. B-score at 10 µM. actives 0.92% (n = 310,000). AID 463111;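 active means B-score of the integrated calcium signal more than 4 SD below the library mean, with starting fluorescence not abnormally high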;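 further: negative B-score means reduced calcium response which marks RGS4 activation or potentiation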
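Test system: HEK293 cells with stable M3R and inducible RGS4; also added: carbachol at ECmax as muscarinic agonist stimulus; schedule: dye loading 30 min 37 °C, buffer rest 30 min RT; technique: kinetic calcium fluorescence imaging with Fluo4-AM dye, 2 µM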
MrgX1 agonist: agonists of human MrgX1 receptor. Q96LB2. MrgX1-HEK293 cells, Fluo-4 calcium fluorescence, agonist mode; active compounds read high. B-score at 10 µM. actives 0.44% (n = 310,000). AID 588627;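 active means calcium response B-score plate-corrected fluorescence ratio at least 3 library SD, with starting fluorescence B-score inside 5 SD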
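Test system: Stable human MrgX1 HEK293 cell line | Schedule: Overnight plating before 1 h dye loading | Read-out basis: Baseline-normalised fluorescence change ratio, B-scored | Detection: Kinetic calcium dye fluorescence, Fluo-4 NW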
RGS4 block: human RGS4 inhibition. AID 463165. P49798. B-score at 10 µM. HEK293 M3R/RGS4 inducible, Fluo-4 calcium flux; active compounds read high; triggered by carbachol at its EC20. actives 0.45% (n = 310,000);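 active means B-score, a plate-corrected calcium signal, over three deviations above library mean, with baseline fluorescence within five deviations of library mean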;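 further: RGS4 expression induced by doxycycline in cells with stable M3 receptor; B-score is computed from the integrated fluorescence ratio over baseline after carbachol; higher B-score means a larger calcium signal and so more RGS4 inhibition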
Target sequence (P49798 whole entry, looked up): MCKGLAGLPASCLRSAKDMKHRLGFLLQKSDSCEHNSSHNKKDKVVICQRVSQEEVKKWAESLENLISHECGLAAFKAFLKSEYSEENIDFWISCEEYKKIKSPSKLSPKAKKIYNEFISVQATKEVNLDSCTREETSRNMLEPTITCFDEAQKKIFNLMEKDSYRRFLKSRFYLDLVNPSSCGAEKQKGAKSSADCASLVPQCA
MrgX1 antag: blocks BAM8-22 activation of human MrgX1 receptor; MRGX1-HEK293 calcium flux, Fluo-4, BAM8-22 antagonism; active compounds read low; B-score at 10 µM; actives 1.3% (n = 310,000); AID 588676;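 active means calcium-response B-score plate-corrected more than 3 library SD below zero, starting fluorescence within 5 deviations, no agonist response on first addition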;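 further: peak minus trough fluorescence over baseline after final BAM8-22 challenge near maximal dose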
MrgX1 antag conf: reconfirmed antagonist of human MrgX1 receptor signaling. shares compounds with MrgX1 antag. MrgX1-HEK293, BAM8-22 calcium flux, Fluo-4; active compounds read low. remaining BAM8-22 calcium response % of control (active compounds read low), % at 10 µM. actives 19% (n = 2,300). AID 602420;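 active means remaining agonist calcium response no higher than 100% minus 3 SD of agonist-only control wells, with starting fluorescence near control levels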;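 further: agonist BAM8-22 given at a near maximal EC90 to ECmax level; peak minus minimum fluorescence divided by baseline after agonist addition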
HEK293 Ca flux: activity in parental HEK293 cells lacking MrgX1. fluorescence ratio F(max-min)/F0 at 10 µM. Fluo-4 calcium fluorescence, FDSS. actives 2% (n = 4,000). shares compounds with MrgX1 antag;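 active means duplicate-averaged calcium fluorescence ratio at least three times the standard deviation of buffer wells, a nonspecific response in parental cells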
HEK293 Ca counter: MrgX1 allosteric activator counter-screen hit in parental HEK293 cells; shares compounds with MrgX1 antag; parental HEK293 calcium flux, Fluo-4 fluorescence ratio; active compounds read high; fluorescence ratio F(max-min)/F0 at 10 µM; actives 0.4% (n = 4,000); AID 624114;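 active means calcium fluorescence ratio, averaged over duplicates, at least 3 SD of the buffer-well ratio, meaning a nonspecific response in receptor-free cells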;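 further: untransfected parental HEK293 lacking MrgX1 used as counterscreen for MrgX1 allosteric activators; fluorescence change taken during the second addition on a kinetic imager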
HEK293 Ca cntr2: activity in parental HEK293 cells lacking MrgX1 receptor; shares compounds with MrgX1 antag; Fluo-4 calcium fluorescence (FDSS); active compounds read high; fluorescence ratio F(max-min)/F0 at 10 µM; actives 8.7% (n = 4,000);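 active means calcium fluorescence ratio at least three times the spread of buffer wells, meaning a non-specific response in parental cells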
* marks the source's active call; other numbers are inactive results; i = inactive; · = no result given.

SMILES | MrgX1 PAM | Hep lipid drop | RGS4 act | MrgX1 agonist | RGS4 block | MrgX1 antag | MrgX1 antag conf | HEK293 Ca flux | HEK293 Ca counter | HEK293 Ca cntr2
O=C(Nc1ccc2c(c1)OCCO2)c1cc(-c2ccccc2)nc2ccccc12 | i | · | i | i | i | -5.04* | i | i | i | i
Cc1cccc(C(C(=O)NC2CCCC2)N(C(=O)c2csnn2)C2CC2)c1 (stereo not drawn) | i | 2.1 | i | i | i | i | · | · | · | ·
Cc1onc(-c2ccccc2)c1CNC(=O)Nc1cccc(Cl)c1 | i | -3.0 | i | i | i | -6.55* | 81.7%* | i | i | i
CC(=O)c1ccc(NC(=O)Nc2ccncc2)cc1 | i | 0.5 | i | i | i | -6.75* | 81.7%* | i | i | i
CC1CCN(CCCCOc2ccc(Cl)cc2)CC1 | i | · | i | i | i | i | · | · | · | ·
O=C(c1nc2ccc(Cl)cn2c1CN1CCC(O)CC1)N1CCc2ccccc2C1 | i | 10.2 | i | i | i | -5.55* | i | i | i | i
COc1ccccc1/C=C/c1onc(C)c1S(=O)(=O)N1CCC(C(=O)NC(C)C)CC1 | i | -10.3 | i | i | i | -5.48* | i | i | i | i
CCOc1ccc(CNC(=O)c2ccc3c(c2)N(CC)CCS3)cc1 | i | 0.4 | i | i | i | -6.6* | 81.7%* | i | i | i
CC(C)CNC(=O)c1cccc(NC(=O)Cc2ccc(Cl)cc2)c1 | i | 9.2 | i | i | i | -5.52* | i | i | i | i
COc1ccc(CNc2nc3nc(C)c(Cl)c(=O)n3[nH]2)cc1OC | i | -0.6 | i | i | i | -5.87* | i | i | i | i
CC1=C(N2CCCCC2)CCC1=O | i | · | i | i | i | i | · | · | · | ·
Cc1ccc(-c2nnc(N3CCCCC3)c3ccccc23)cc1 | i | 15.6 | i | i | i | i | · | · | · | ·
O=C(Nc1nc2c(s1)CN(Cc1ccccc1)CC2)C1CCC1 | i | -22.0 | i | i | i | i | · | · | · | ·
CCc1ccc2nc(SCC(=O)Nc3nnc(C)s3)c(C)cc2c1 | i | 4.1 | i | i | i | -6.22* | 83.5%* | i | i | i
COc1ccc(N2C(=NC(=O)C(C)Oc3ccccc3)SC3CS(=O)(=O)CC32)cc1 (stereo not drawn) | i | -5.6 | i | i | i | i | · | · | · | ·
COc1ccccc1NC(=O)CCC(=O)OCc1ccc(Cl)cc1 | i | 10.7 | i | i | i | -4.8* | i | i | i | i
COc1ccc(-c2cc(C(F)(F)F)n3ncc(C(=O)N4CCCCC4c4cccnc4)c3n2)cc1 (stereo not drawn) | i | -1.6 | i | i | i | -5.79* | i | i | i | i
Cc1cc(NS(=O)(=O)c2ccc(NC(=O)CCCOc3ccccc3C)cc2)no1 | i | 9.5 | i | i | i | i | · | · | · | ·
O=C(O)c1ccccc1CSc1ncn[nH]1 | i | 11.8 | i | i | i | -8.32* | i | i | i | i
O=C1/C(=C/c2ccc(O)cc2)SC(=S)N1Cc1cccnc1 | i | -3.4 | i | i | i | i | · | · | · | ·
Cn1nccc1C(=O)N1CCc2c([nH]c3ccccc23)C1c1ccc(F)cc1 (stereo not drawn) | i | -32.2 | i | i | i | -7.28* | i | i | i | i
CSc1ncccc1C(=O)Nc1nnc(C2CC2)s1 | i | 3.5 | i | i | i | -4.63* | i | i | i | i
O=C1c2ccccc2C(Nc2ccc(S(=O)(=O)N3CCCCC3)cc2)N1Cc1ccco1 (stereo not drawn) | i | · | i | i | i | -7.85* | i | i | i | i
Cc1cc(NCc2ccccc2)nc(N2CCOCC2)n1 | i | · | i | i | i | i | · | · | · | ·
Oc1ccc(N2CCN(Cc3cc4c(cc3Br)OCCO4)CC2)cc1 | i | -3.9 | i | i | i | i | · | · | · | ·
SMILES | MrgX1 PAM | Hep lipid drop | RGS4 act | MrgX1 agonist | RGS4 block | MrgX1 antag | MrgX1 antag conf | HEK293 Ca flux | HEK293 Ca counter | HEK293 Ca cntr2
COc1cccc(C2=CC(c3cccs3)n3nnnc3N2)c1 (stereo not drawn) | i | -9.0 | i | i | i | -5.47* | 84.0%* | i | i | i
CCOC(=O)c1c(C)[nH]c(C)c1S(=O)(=O)N(C)CC(=O)Nc1cc(C)ccc1OC | i | -0.8 | i | i | i | -9.1* | i | i | i | i
O=C(CSc1nnc(NC(=O)c2cc(Br)ccc2Cl)s1)NCC1CCCO1 (stereo not drawn) | i | 4.3 | i | i | i | -12.7* | i | i | i | i
CCn1c(CSc2nc(C)cs2)nc2cc(S(=O)(=O)N(C)C)ccc21 | i | · | i | i | i | -4.64* | i | i | i | i
O=C(N/N=C/c1ccc2c(c1)OCO2)C(=O)Nc1cccc(Cl)c1 | i | 15.8 | i | i | i | i | · | · | · | ·
Nc1nnnn1/N=C/c1ccccc1OCc1ccc(Cl)cc1Cl | i | · | i | i | i | -4.76* | i | i | i | i
CNc1cncc(C(=O)O)c1 | i | -19.1 | i | i | i | i | · | · | · | ·
CCOC(=O)CSc1nc2sc3c(c2c(=O)n1-c1ccc(OCC)cc1)CCN(C)C3 | i | 5.3 | i | i | i | i | · | · | · | ·
Cc1ccc(Cl)cc1NC(=O)c1cccc(OC(F)F)c1 | i | 8.6 | i | i | i | -4.69* | i | i | i | i
